Data taken from ChEMBL document CHEMBL5247630, “Rational design of the zonulin inhibitor AT1001 derivatives as potential anti SARS-CoV-2” (Eur J Med Chem, 2022).
Non-standard residues stand in square brackets, D forms with d. Residues, ends and D or L forms follow the SMILES beside them. *: point of attachment. Hyp = O=C(O)[C@@H]1C[C@@H](O)CN1; tBu = CC(C)(C)*

How the values were obtained:
[1] = biological target: T1, Replicase polyprotein 1ab (Severe acute respiratory syndrome coronavirus 2, UniProt P0DTD1); experiment: Inhibition of C-terminal His6-tagged recombinant SARS-CoV-2 MPro transfected in Escherichia coli BL21 (DE3) using Dabcyl-KTSAVLQSGFRKM-E(Edans)-NH2 as substrate preincubated for 15 mins followed by substrate addition measured after 30 mins by FRET assay
Summary of the method: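 Recombinant Mpro (20 nM final) was preincubated 15 min at room temperature with compound.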

[2] = biological target: T1, Replicase polyprotein 1ab; experiment: Binding affinity to C-terminal His6-tagged recombinant SARS-CoV-2 MPro transfected in Escherichia coli BL21 (DE3) assessed as dissociation constant by Cheng-Prusoff equation analysis
[3] = Cytotoxicity against HELF cells assessed as change in cell morphology; type: toxicity, cell-based; conditions: human
[4] = test system: Human betaherpesvirus 5; experiment: Antiviral activity against HCMV Davis infected in HELF cells assessed as reduction in viral replication; type: functional, organism-based; conditions: Human betaherpesvirus 5, Davis
[5] = test system: Human betaherpesvirus 5; experiment: Antiviral activity against HCMV AD-169 infected in HELF cells assessed as reduction in viral replication; type: functional, organism-based; conditions: Human betaherpesvirus 5, AD-169, HELF
[6] = test system: Human alphaherpesvirus 3; experiment: Antiviral activity against thymidine kinase positive VZV OKA infected in HELF cells assessed as reduction in viral replication; type: functional, organism-based; conditions: Human alphaherpesvirus 3, OKA
[7] = biological target: Replicase polyprotein 1ab (Severe acute respiratory syndrome coronavirus 2) (UniProt P0DTD1); experiment: Binding affinity to C-terminal His6-tagged recombinant SARS-CoV-2 MPro expressed in Escherichia coli BL21 (DE3) assessed as change in entropy by ITC assay
Summary of the method: (§1)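 E. coli BL21(DE3) Mpro, made untagged by 3C cleavage and SEC, was dialysed into 25 mM Tris-HCl pH 7.6, 20 mM NaCl, 1 mM TCEP. 20–25 µM protein in the cell was titrated with 160–250 µM compound at 28 °C, 0.5% DMSO on both sides, 2.5 µL injections every 180 s. One-site fit with stoichiometry fixed at 1 gave ΔH, ΔS and KD.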

[8] = test system: SARS-CoV-2; experiment: Antiviral activity against SARS-CoV-2 RG2674 infected in African green monkey Vero cells assessed as reduction in virus-induced cytopathic effect incubated for 5 days by microscopic analysis; type: functional, organism-based; conditions: Severe acute respiratory syndrome coronavirus 2, RG2674, Vero, 120 h
[9] = Stability of compound in PBS buffer at pH 7 at 25 to […] degreeC measured for 3 to 24 hrs by HPLC analysis; type: physicochemical; conditions: time 3-24 hrs
Summary of the method: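 Peptide at 0.3 mg/mL was held in PBS pH 7.0 at 25 °C and 37 °C for 24 h. The peptide peak area was followed by RP-HPLC on C18 with detection at 220 nm, sampled at 3, 6, 8 and 24 h.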

[10] = test system: Human alphaherpesvirus 3; experiment: Antiviral activity against thymidine kinase deficient VZV 07-1 infected in HELF cells assessed as reduction in viral replication; type: functional, organism-based; conditions: Human alphaherpesvirus 3, 07-1, HELF
[11] = biological target: Replicase polyprotein 1ab (Severe acute respiratory syndrome coronavirus 2) (UniProt P0DTD1); experiment: Binding affinity to C-terminal His6-tagged recombinant SARS-CoV-2 MPro expressed in Escherichia coli BL21 (DE3) assessed as change in enthalpy by ITC assay; summary of the method: as §1
[12] = test system: SARS-CoV-2; experiment: Antiviral activity against SARS-CoV-2 NVDBB-2220 infected in African green monkey Vero cells assessed as reduction in virus-induced cytopathic effect incubated for 5 days by microscopic analysis; type: functional, organism-based; conditions: Severe acute respiratory syndrome coronavirus 2, NVDBB-2220, Vero, 120 h
[13] = test system: SARS-CoV-2; experiment: Antiviral activity against SARS-CoV-2 UC-1074 infected in African green monkey Vero cells assessed as reduction in virus-induced cytopathic effect incubated for 5 days by microscopic analysis; type: functional, organism-based; conditions: Severe acute respiratory syndrome coronavirus 2, UC-1074, Vero, 120 h
[14] = Cytotoxicity against African green monkey Vero cells assessed as change in cell morphology by microscopic analysis; type: toxicity, cell-based; conditions: chlorocebus sabaeus
Summary of the method: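 Vero CCL81 cells were run in parallel with the antiviral assay in DMEM 2% FCS for 5 days at 37 °C. The value is the minimum concentration causing a microscopically detectable change in cell morphology.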

[15] = biological target: T1, Replicase polyprotein 1ab; experiment: Binding affinity to C-terminal His6-tagged recombinant SARS-CoV-2 MPro expressed in Escherichia coli BL21 (DE3) assessed as dissociation constant by ITC assay; summary of the method: as §1
[16] = biological target: Replicase polyprotein 1ab (Severe acute respiratory syndrome coronavirus 2) (UniProt P0DTD1); experiment: Binding affinity to C-terminal His6-tagged recombinant SARS-CoV-2 MPro expressed in Escherichia coli BL21 (DE3) assessed as change in gibbs free energy by ITC assay
[17] = test system: Vero; experiment: Cytotoxicity against African green monkey Vero cells assessed as reduction in cell growth by Coulter counter analysis; type: toxicity, cell-based; conditions: chlorocebus sabaeus
Summary of the method: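 Mock-infected Vero CCL81 cultures were treated with the compound dilution series in DMEM 2% FCS for 5 days at 37 °C.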

CC(=O)NCC(=O)N[C@@H](Cc1ccc(O)cc1)C(=O)N[C@H](C=O)Cc1c[nH]cn1 (Ac-Gly-Tyr-His-aldehyde) gave an IC50 [1] of 198 µM and a Kd [2] of 98.9 µM.

For CC(=O)NCC(=O)N[C@@H](Cc1c[nH]cn1)C(=O)N[C@H](C=O)Cc1c[nH]cn1 (Ac-Gly-His-His-aldehyde), the IC50 [1] was > 213 µM and the Kd [2] was > 107 µM.

For Nc1nc2c(ncn2COCCO)c(=O)[nH]1 [ACYCLOVIR], the MCC [3] was > 444 µM.

Nc1ccn(C[C@@H](CO)OCP(=O)(O)O)c(=O)n1 [CIDOFOVIR] gave an EC50 [4] of 0.25 µM and an EC50 [5] of 1.08 µM.

For CC(C)(C)O[C@H]1CN[C@H](C(=O)N[C@@H](Cc2c[nH]cn2)C(=O)N[C@H](C=O)Cc2c[nH]cn2)C1 (H-[Hyp](tBu)-His-His-aldehyde), the IC50 [1] was > 170 µM and the Kd [2] was > 85 µM.

For CC(=O)NCC(=O)N[C@@H](Cc1c[nH]cn1)C(=O)N[C@H](C=O)Cc1ccc(O)cc1 (Ac-Gly-His-Tyr-aldehyde), the IC50 [1] was > 425 µM and the Kd [2] was > 213 µM.

With CC(=O)NCC(=O)N[C@@H](Cc1ccccc1)C(=O)N[C@H](C=O)Cc1c[nH]cn1 (Ac-Gly-Phe-His-aldehyde) the EC50 [6] was > 100 µM, the EC50 [4] was > 100 µM and the -TdeltaS [7] was 4.16 kcal/mol. For the same molecule, the EC50 [8] was > 100 µM, the Stability [9] was “Stable” and the EC50 [10] was > 100 µM. For the same molecule, the deltaH [11] was -12.7 kcal/mol, the EC50 [12] was 40.3 µM and the IC50 [1] was 2.51 µM. The EC50 [5] was > 20 µM, the EC50 [13] was 66.1 µM and the MCC [14] was ≥ 100 µM. For the same molecule, the Kd [15] was 0.64 µM, the MCC [3] was > 100 µM and the Kd [2] was 1.26 µM. The deltaG [16] was -8.53 kcal/mol and the CC50 [17] was > 100 µM.
